Source: the EternaBench riboswitch data

Legend:
[1] = tested on: MS2 coat protein; assay: apparent Kd, MS2 coat protein; higher = weaker binding; RNA-MaP array; theophylline 2 mM where present
In short: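 Designs were transcribed by stalled E. coli RNA polymerase on Illumina sequencing-chip clusters. They were titrated with SNAP-549-labelled MS2 coat protein from 0.7 or 1.5 nM, doubling to 3 µM, in 100 mM Tris-HCl pH 7.5, 80 mM KCl, 4 mM MgCl2, BSA, DTT, yeast tRNA and Tween-20, without and then with constant ligand. The apparent Kd is the median of filtered per-cluster fits after normalisation of green signal to red-channel RNA signal and control-cluster median Fmax.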

[2] = tested on: MS2 coat protein; assay: apparent Kd, MS2 coat protein; higher = weaker binding; RNA-MaP array; conditions: designed as: OFF switch for flavin mononucleotide
In short: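 For each design, the apparent Kd is the median of binding-curve fits across its clusters. Designs measured on fewer than 10 clusters were dropped. The RNAs were transcribed from sequenced DNA templates on an Illumina sequencing chip and incubated at room temperature, with or without input ligand, with fluorescently labeled MS2 coat protein at 1.5 nM to 3 μM.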

[3] = designed as: ON switch for theophylline, no ligand
[4] = ligand present: theophylline, designed as: ON switch for theophylline
[5] = designed as: OFF switch for theophylline, no ligand
[6] = ligand present: theophylline, designed as: OFF switch for theophylline
[7] = ligand present: flavin mononucleotide

| Sequence | apparent Kd [1, 3] | apparent Kd [1, 4] | apparent Kd [1, 5] | apparent Kd [1, 6] | further results |
| --- | --- | --- | --- | --- | --- |
| AAUAUAAGUGUAAUUAUAUGUAUCUCUGAUACCAGACUCUCAUGUGUCCCUUGGCAGCAGUUACAUGAGGAUCACCCAUGUAUUA | 103 nM | 31.9 nM |  |  |  |
| UGUUUGGUGCGCGAGUGUUGGAUAAUUGAUACCAGUGUAGAUGUACGCCCUUGGCAGCGAAUCCGAACAUGAGGAUCACCCAUGU | 32.5 nM | 87.2 nM |  |  |  |
| GAGACAUGAGGAUCACCCAUGUUAGAUGAUACCAGUUAGAGAAGGAGCCCUUGGCAGCGUAAAUCUAGAGCCUAUGACGACAUGU | 13.4 nM | 14.2 nM |  |  |  |
| AGUGUUAUAACUGAUACCAGACCUUUGCUUAUACAUGAGGAUCACCCAUGUAAAAUGGCUGUCCCUUGGCAGCAGAGAAUACACA | 46 nM | 16.5 nM |  |  |  |
| GGUGAUCCGUAUCACCGGAUCAUCGGUGAUACCAGCAUCGAAAGAUGCCCUUGGCAGCACCAACAUGAGGAUCACCCAUGUAAUA | 120 nM | 25.9 nM |  |  |  |
| GAGCUGAUGUAGAGAUUUUAUUUCUGAGAUACCAGUACAGAAAUGUACCCUUGGCAGCUCAGCUUUACAUGAGGAUCACCCAUGU |  |  | 17.2 nM | 22.1 nM |  |
| ACGACGCAUAGUGAUACCAGCACAACAUGAGGAUCACCCAUGUCACAUAUGUUGUAAUAAUGCCCUUGGCAGCACUAUGCGUCAG | 52 nM | 87.3 nM |  |  |  |
| ACAUGAGGAUCACCCAUGUUCCUCGCCGAUACCAGUGAAGAAUUACGCCCUUGGCAGCGGAAAGAGUAUUUUGGAGAUGAGGUAC |  |  | 69.8 nM | 83.5 nM |  |
| UAUAUAGUGAUGGAUACCAGCAGAGAAAACGUUUAUCCUAACAUGAGGAUCACCCAUGUAUGCCCUUGGCAGCUGUUGUUAUAUA |  |  | 20.1 nM | 28 nM |  |
| AGUGUUAUAACUGAUACCAGACUCUCAUGUUUACAUGAGGAUCACCCAUGUUAUUUCUUUGUCCCUUGGCAGCAGAAUUUACACA | 317 nM | 49.3 nM |  |  |  |
| UCUUUCUUUGUAGAUACCAGCGUGUUAUCUUUCUUUUGACAUGAGGAUCACCCAUGUAUAUGCCCUUGGCAGCUACAUAUUCUUU | 18.5 nM | 14.2 nM |  |  |  |
| UAUAUAUAGAUGGAUACCAGCAGAGAAAACGUUUAUCCUAACAUGAGGAUCACCCAUGUAUGCCCUUGGCAGCUGUUUAUAUAUA |  |  | 24.4 nM | 31.6 nM |  |
| UUAAAUGUGACGGAUACCAGCGUGUUGUAGAACAUGAGGAUCACCCAUGUAGUGAUCGAGCGCCCUUGGCAGCUGGUAUGUUUGA | 180 nM | 532 nM |  |  |  |
| UCUGGGUGCGCAAGGACCUGGAGUUGCGAUACCAGCACGGUAACGUGCCCUUGGCAGCGCACAUGAGGAUCACCCAUGUGGUGUU |  |  | 310 nM | 388 nM |  |
| GAUGAUAUUGCAGAUACCAGACACAUGAGGAUCACCCAUGUCGCUGAGAUGCUGGAUCGUGUCCCUUGGCAGCUGCGAUAUCAUC |  |  | 55.1 nM | 402 nM |  |
| AUACCUAAUGAGUCGUGUAACUUUUCAGAUACCAGACUUUUCGUUGUCCCUUGGCAGCUGUUUUACAUGAGGAUCACCCAUGUUG |  |  | 15.9 nM | 38.1 nM |  |
| ACGAUAGGACAUGAGGAUCACCCAUGUGAUACCAGCCUGGAAACAGGCCCUUGGCAGCACAAAUACUCCAGAAACCUAUCGAAAA |  |  | 258 nM | 417 nM |  |
| UAAAUAUUACUGGGUAAGGUAUAAAUAGAUACCAGCCAGAUAACUGGCCCUUGGCAGCUAAACAUGAGGAUCACCCAUGUAUAAU | 37 nM | 116 nM |  |  |  |
| UCGCACAUGAGGAUCACCCAUGUACUAGAUACCAGUGACGCGGUGCACCCUUGGCAGCUGGUGCUGAGUGAUGGUUCCCUCGGCA |  |  | 119 nM | 143 nM |  |
| AAUAAGUAUCUGCUAGGUGAUCCAGCAGAUACCAGCUAGGAAACUAGCCCUUGGCAGCUGCAACAUGAGGAUCACCCAUGUAAUA |  |  | 444 nM | 228 nM |  |
| UUAGAUAUGACAGAUACCAGCGUGUUGUAGAACAUGAGGAUCACCCAUGUAGUGAUCGAGCGCCCUUGGCAGCUGGUGUGUUUGG | 149 nM | 440 nM |  |  |  |
| UCUCGGUCUUUCUUUCUCCGAGAAUAUGAUACCAGUUAGUUUUAUGGCCCUUGGCAGCAUAGAACAUGAGGAUCACCCAUGUGUU | 94.2 nM | 108 nM |  |  |  |
| AAUAAGCAGCUGCCUUCCUCAUGAGCAGAUACCAGCUAGGAAACUAGCCCUUGGCAGCUGCAACAUGAGGAUCACCCAUGUAAUA |  |  | 65.8 nM | 73 nM |  |
| ACGGCAUGGAAGAAGGAGUACAUGAGGAUCACCCAUGUAGGGUAGCGCGUCCACAUCCAAUAAGACUAGGAUAUUCUUGCAGAU |  |  |  |  | apparent Kd ([2]; no ligand): 39.8 nM; apparent Kd [2, 7]: 83.2 nM |
| UAUACUACUGAGGAUAUCCAAUCCCAGAAACAAGGAGAAGGCAGUACAUGAGGAUCACCCAUGUUCCUCGACAU |  |  |  |  | apparent Kd ([2]; no ligand): 43.1 nM; apparent Kd [2, 7]: 127 nM |
